Test results from paper PMC7655718 (The Journal of antibiotics, 2020).
In brackets after ≈: the same amount, converted by molar mass. Where two headings read alike, the source gives them in different places.

How the values were obtained:
[1] = test system: tested A. baumannii strains; assay: MIC, text summary over A. baumannii strains; type: cell-based, Acinetobacter baumannii
In short: (§1)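 Compounds dissolved in DMSO at 2 mg/mL. Overnight blood-agar colonies were suspended in PBS to 0.5 McFarland, then diluted in Mueller Hinton broth to about 1x10^6 cfu/mL with resazurin (1:1000 of 0.1% w/v stock). Twofold DMSO dilutions were added 1:40, giving 50 to 0.4 μg/mL at 2.5% DMSO. Incubation was 35 °C for 16-20 h. Blue/non-turbid wells counted as inhibited, pink/turbid as grown.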

[2] = test system: S. aureus BAA-2312 (Sa12); assay: MIC, microdilution with resazurin; type: cell-based; conditions: Staphylococcus aureus, BAA2312, read-out: MIC Sa12
In short: as §1

[3] = test system: S. aureus ATCC 33591 (Sa91); assay: MIC, microdilution with resazurin; type: cell-based; conditions: Staphylococcus aureus, ATCC33591, read-out: MIC Sa91
In short: as §1

[4] = test system: A. baumannii ATCC 19606 (Ab06); assay: BacLight membrane permeability assay; type: cell-based, Acinetobacter baumannii; conditions: Ab06, versus positive control colistin at comparable MIC
[5] = test system: tested Gram-positive bacterial strains; assay: MIC, text summary over tested Gram-positive strains; type: cell-based
[6] = test system: S. aureus ATCC 33592 (Sa92); assay: MIC, microdilution with resazurin; type: cell-based; conditions: Staphylococcus aureus, ATCC33592, read-out: MIC Sa92
In short: as §1

[7] = test system: B. subtilis ATCC 6623 (Bs); assay: MIC, microdilution with resazurin; type: cell-based, Bacillus subtilis; conditions: Bacillus subtilis, ATCC6623, read-out: MIC Bs
[8] = test system: A. baumannii ATCC 19606 (type strain, Ab06); assay: MIC and MBC; type: cell-based, Acinetobacter baumannii; conditions: Acinetobacter baumannii
In short: as §1

[9] = test system: S. aureus ATCC 33599 (MRSA); assay: BacLight membrane permeability assay; type: cell-based, Staphylococcus aureus; conditions: versus positive control vancomycin
[10] = test system: S. aureus ATCC 700699 (Sa99); assay: MIC, microdilution with resazurin; type: cell-based; conditions: Staphylococcus aureus, ATCC700699, read-out: MIC Sa99
In short: as §1

[11] = test system: A. baumannii ATCC 747 (Ab47); assay: MIC, microdilution with resazurin; type: cell-based, Acinetobacter baumannii; conditions: Acinetobacter baumannii, ATCC747, read-out: MIC Ab47
In short: as §1

[12] = test system: S. epidermidis 700296 (Se); assay: MIC, microdilution with resazurin; type: cell-based; conditions: Staphylococcus epidermidis, read-out: MIC Se
In short: as §1

[13] = test system: S. aureus ATCC 25923 (Sa23); assay: MIC, microdilution with resazurin; type: cell-based; conditions: Staphylococcus aureus, ATCC25923, read-out: MIC Sa23
In short: as §1

## O=C(O)c1ccc(-n2cc(/C=N/Nc3ccc(F)c(Cl)c3)c(-c3ccc4ccccc4c3)n2)cc1 [Compound 22]
[1]
  activity against A. baumannii strains: moderate growth inhibitor
[2]
  MIC: 3.12 µg/mL (≈ 6.44 µM)
[3]
  MIC: 6.25 µg/mL (≈ 12.9 µM)
[4]
  membrane disrupting ability, PI/SYTO-9 ratio: better membrane disrupting ability
[5]
  antimicrobial activity against the tested strains: potent inhibitors of tested Gram-positive strains
[6]
  MIC: 1.56 µg/mL (≈ 3.22 µM)
[7]
  MIC: 6.25 µg/mL (≈ 12.9 µM)
[8]; ATCC19606
  MBC: 50 µg/mL (≈ 103 µM)
  MIC: 6.25 µg/mL (≈ 12.9 µM)
[8]; ATCC19606, read-out: MIC Ab06
  MIC: 6.25 µg/mL (≈ 12.9 µM)
[9]
  membrane disruption activity, PI/SYTO-9 ratio: more potent membrane disruption activity than vancomycin
[10]
  MIC: 0.78 µg/mL (≈ 1.61 µM)
[11]
  MIC: 12.5 µg/mL (≈ 25.8 µM)
[12]
  MIC: 3.12 µg/mL (≈ 6.44 µM)
[13]
  MIC: 3.12 µg/mL (≈ 6.44 µM)
